Laboratory results reported in ChEMBL document CHEMBL1138529, “Efficacy, pharmacokinetics, and metabolism of tetrahydroquinoline inhibitors of Plasmodium falciparum protein farnesyltransferase” (Antimicrob Agents Chemother, 2007).
Activity calls are given as the source filed them.

Assays:
[1] = molecular target: Melatonin receptor type 1A (Homo sapiens) (UniProt P48039); test: Inhibition of melatonin MT1 receptor at 10 uM
Summary of the method: (§1)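 Radioligand displacement at a contract lab across a panel of 50 receptors, ion channels and transporters, single test concentration 10 μM; loss of specific ligand binding reported as percent, with >50% decrease counted as significant.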

[2] = tested on: Plasmodium falciparum; test: Antiplasmodial activity against Plasmodium falciparum by [3H]hypoxanthine uptake; assay type: functional; details: read-out: ED50 (the source's name)
Summary of the method: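 Asynchronous P. falciparum (3D7 or K1) in RPMI 1640 with 20% heat-inactivated human A+ plasma, 0.5% parasitemia and 0.5% hematocrit; compound serially diluted, top final 5 μM, 48 h at 37°C under 5% CO2/5% O2/90% N2, then [8-3H]hypoxanthine 0.3 μCi added for 24 h.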

[3] = molecular target: Beta-1 adrenergic receptor (Homo sapiens) (UniProt P08588); test: Inhibition of beta-1 adrenergic receptor at 10 uM; summary of the method: as §1
[4] = Inhibition of […] GABA-gated chloride channel at 10 uM
Summary of the method: (§2)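 Radioligand displacement screen at a 10 μM test concentration, run by a contract lab across a panel of 50 receptors, pharmacologically active ion channels and transporters. The read-out is the decrease in specific radiolabeled ligand binding, expressed as a percentage. A decrease above 50% was considered significant.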

[5] = molecular target: Delta-type opioid receptor (Homo sapiens) (UniProt P41143); test: Inhibition of delta opioid receptor at 10 uM; summary of the method: as §1
[6] = molecular target: D(1A) dopamine receptor (Homo sapiens) (UniProt P21728); test: Inhibition of dopamine D1 receptor at 10 uM; summary of the method: as §1
[7] = tested on: Rattus norvegicus; test: Toxicity in Plasmodium berghei NK65 infected Sprague-Dawley rat assessed as effect on glucose levels at 50 mg/kg, perorally administered every 12 hrs for 3 days; assay type: organism-based; parameters: dose 50 mg/kg, route oral; details: in vivo, po, in the assay text read “every 8 hrs” for “every 12 hrs”
Summary of the method: (§3)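 Female Sprague-Dawley rats, 10-12 weeks, n = 3 per schedule. Dosed 50 mg/kg by oral gavage every 8 h or every 12 h for 72 h. At the end of dosing, blood was sent to a clinical laboratory for complete blood counts, white cell differentials, electrolytes, glucose, renal function, liver enzymes and cholesterol.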

[8] = molecular target: 5-hydroxytryptamine receptor 3A (Homo sapiens) (UniProt P46098); test: Inhibition of 5HT3 receptor at 10 uM
Summary of the method: (§4)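 Radioligand displacement screen by a contractor across 50 receptors, ion channels and transporters, test compound at 10 μM; decrease in specific ligand binding expressed as percentage, with >50% decrease taken as significant.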

[9] = Oral bioavailability in Sprague-Dawley rat; assay type: ADME, organism-based; details: in vivo
Summary of the method: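 Female Sprague-Dawley rats, 10-12 weeks, three per group. Oral gavage at 50 mg/kg and jugular-catheter i.v. dose at 2 mg/kg, both in 3% EtOH-7% Tween 80-90% saline. Plasma taken over time, acetonitrile extraction with internal standard, LC/MS. Bioavailability computed as oral AUC/i.v. AUC.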

[10] = tested on: Mus musculus; test: Toxicity in BALB/c mouse at 50 mg/kg, po; assay type: organism-based; parameters: dose 50 mg/kg, route oral; details: in vivo
[11] = molecular target: Neuropeptide Y receptor type 2 (Homo sapiens) (UniProt P49146); test: Inhibition of neuropeptide Y2 receptor at 10 uM; summary of the method: as §1
[12] = molecular target: Neuromedin-K receptor (Homo sapiens) (UniProt P29371); test: Inhibition of NK3 receptor at 10 uM; summary of the method: as §4
[13] = molecular target: Melanocortin receptor 4 (Homo sapiens) (UniProt P32245); test: Inhibition of MC4 receptor at 10 uM; summary of the method: as §4
[14] = molecular target: 5-hydroxytryptamine receptor 6 (Homo sapiens) (UniProt P50406); test: Inhibition of 5HT6 receptor at 10 uM; summary of the method: as §4
[15] = molecular target: Cholecystokinin receptor type A (Homo sapiens) (UniProt P32238); test: Inhibition of CCK1 receptor at 10 uM; summary of the method: as §4
[16] = tested on: Plasmodium berghei; test: Antiplasmodial activity as reduced parasitaemia against Plasmodium berghei NK65 infected Sprague-Dawley rat at 50 mg/kg every 12 hrs peroral dose for 3 days
[17] = tested on: Rattus norvegicus; test: Toxicity in Plasmodium berghei NK65 infected Sprague-Dawley rat assessed as effect on cholesterol levels at 50 mg/kg, perorally administered every 8 hrs for 3 days; assay type: organism-based; parameters: dose 50 mg/kg, route oral; details: in vivo, po; summary of the method: as §3
[18] = molecular target: 5-hydroxytryptamine receptor 1B (Homo sapiens) (UniProt P28222); test: Inhibition of 5HT1B receptor at 10 uM; summary of the method: as §4
[19] = molecular target: 5-hydroxytryptamine receptor 1A (Homo sapiens) (UniProt P08908); test: Inhibition of 5HT1A receptor at 10 uM; summary of the method: as §4
[20] = AUC in BALB/c mouse at 50 mg/kg, po; assay type: ADME, organism-based; parameters: dose 50 mg/kg, route oral; details: plasma
Summary of the method: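 Three female BALB/c mice (lines for mice, 8–10 weeks) or three female Sprague-Dawley rats (10–12 weeks) per group; 50 mg/kg oral gavage in 3% EtOH-7% Tween 80-90% normal saline. Plasma sampled at set times (tail bleed in mice, saphenous vein in rats), extracted with acetonitrile plus internal standard, quantified by LC/MS; AUC as mean of three animals.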

[21] = molecular target: 5-hydroxytryptamine receptor 2A (Homo sapiens) (UniProt P28223); test: Inhibition of 5HT2A receptor at 10 uM; summary of the method: as §4
[22] = molecular target: Substance-K receptor (Homo sapiens) (UniProt P21452); test: Inhibition of NK2 receptor at 10 uM; summary of the method: as §4
[23] = Inhibition of SKCa channel at 10 uM; summary of the method: as §2
[24] = AUC in Sprague-Dawley rat at 2 mg/kg, iv; assay type: ADME, organism-based; parameters: dose 2 mg/kg, route intravenous; details: plasma
Summary of the method: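 Three female Sprague-Dawley rats per group (10–12 weeks), jugular-vein catheterized; 2 mg/kg in 3% EtOH-7% Tween 80-90% normal saline given through the catheter. Plasma drawn from the catheter at set times, acetonitrile extraction with internal standard, LC/MS quantification.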

[25] = molecular target: Muscarinic acetylcholine receptor M3 (Homo sapiens) (UniProt P20309); test: Inhibition of muscarinic M3 receptor at 10 uM; summary of the method: as §1
[26] = molecular target: Adenosine receptor A3 (Homo sapiens) (UniProt P0DMS8); test: Inhibition of adenosine A3 receptor at 10 uM; summary of the method: as §4
[27] = molecular target: Histamine H2 receptor (Homo sapiens) (UniProt P25021); test: Inhibition of histamine H2 receptor at 10 uM; summary of the method: as §1
[28] = Metabolic stability in rat liver microsomes; assay type: ADME, Microsome
Summary of the method: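 Pooled female liver microsomes at 0.5 mg/ml in 0.1 M potassium phosphate pH 7.4, 3 mM MgCl2, 1 mM EDTA, with NADPH regenerating system (1 mM NADP+, 5 mM glucose-6-phosphate, 1 U/ml G6PDH). Preincubated 10 min at 37°C, then compound added to 1 μM final. Time points quenched with 3 volumes acetonitrile plus internal standard; parent quantified by LC/MS; half-life reported.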

[29] = tested on: Salmonella typhimurium; test: Genotoxicity in Salmonella enterica serovar Typhimurium TA100 assessed as increase in number of revertants in presence of rat liver S9 fraction by Ames test; assay type: toxicity, organism-based; details: salmonella enterica subsp. enterica serovar typhimurium
Summary of the method: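 Liquid-culture Ames assay run by a contractor: S. Typhimurium TA98 and TA100 exposed for 96 h in histidine-free medium, with and without rat liver S9, at 5, 10, 50 and 100 μM (plus higher concentrations); growth read spectrophotometrically by pH-indicator colour change. Parallel bacterial cytotoxicity assay at same concentrations.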

[30] = molecular target: Muscarinic acetylcholine receptor M2 (Homo sapiens) (UniProt P08172); test: Inhibition of muscarinic M2 receptor at 10 uM; summary of the method: as §1

Sequence of Beta-1 adrenergic receptor (Homo sapiens) (P08588 whole entry, looked up): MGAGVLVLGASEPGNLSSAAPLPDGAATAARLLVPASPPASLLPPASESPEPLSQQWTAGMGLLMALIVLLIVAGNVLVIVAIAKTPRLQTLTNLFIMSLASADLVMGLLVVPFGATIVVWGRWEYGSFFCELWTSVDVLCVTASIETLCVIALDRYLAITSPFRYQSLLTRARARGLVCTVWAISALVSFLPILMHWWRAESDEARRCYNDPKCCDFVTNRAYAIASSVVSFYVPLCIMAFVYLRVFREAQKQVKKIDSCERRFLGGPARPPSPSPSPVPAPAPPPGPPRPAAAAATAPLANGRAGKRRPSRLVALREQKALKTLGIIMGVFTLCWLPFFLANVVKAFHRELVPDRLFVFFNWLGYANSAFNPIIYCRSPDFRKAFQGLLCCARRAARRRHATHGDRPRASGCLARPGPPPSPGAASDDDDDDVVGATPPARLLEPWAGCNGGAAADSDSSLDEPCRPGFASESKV
Sequence of Delta-type opioid receptor (Homo sapiens) (P41143 whole entry): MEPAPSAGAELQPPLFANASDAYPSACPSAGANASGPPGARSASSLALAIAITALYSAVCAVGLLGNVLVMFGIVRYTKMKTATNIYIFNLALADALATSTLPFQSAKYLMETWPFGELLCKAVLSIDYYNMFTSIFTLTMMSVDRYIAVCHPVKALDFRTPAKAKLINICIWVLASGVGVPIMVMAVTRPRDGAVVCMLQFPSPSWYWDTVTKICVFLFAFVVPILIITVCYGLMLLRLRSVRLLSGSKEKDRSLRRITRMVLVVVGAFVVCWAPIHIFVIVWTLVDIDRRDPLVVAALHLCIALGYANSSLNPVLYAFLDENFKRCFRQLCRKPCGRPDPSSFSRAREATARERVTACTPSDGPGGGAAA
Sequence of Histamine H2 receptor (Homo sapiens) (P25021 whole entry): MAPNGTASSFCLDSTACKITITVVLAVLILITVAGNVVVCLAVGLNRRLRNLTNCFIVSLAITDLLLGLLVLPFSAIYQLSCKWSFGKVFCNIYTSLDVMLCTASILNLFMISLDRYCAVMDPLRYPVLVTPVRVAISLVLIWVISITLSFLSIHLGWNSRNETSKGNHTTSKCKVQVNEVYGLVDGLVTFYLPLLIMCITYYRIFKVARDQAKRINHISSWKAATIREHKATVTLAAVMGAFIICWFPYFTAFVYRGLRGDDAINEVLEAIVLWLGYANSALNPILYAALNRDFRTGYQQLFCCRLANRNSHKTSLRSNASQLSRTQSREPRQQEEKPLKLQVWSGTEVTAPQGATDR
Sequence of Muscarinic acetylcholine receptor M3 (Homo sapiens) (P20309 whole entry, looked up): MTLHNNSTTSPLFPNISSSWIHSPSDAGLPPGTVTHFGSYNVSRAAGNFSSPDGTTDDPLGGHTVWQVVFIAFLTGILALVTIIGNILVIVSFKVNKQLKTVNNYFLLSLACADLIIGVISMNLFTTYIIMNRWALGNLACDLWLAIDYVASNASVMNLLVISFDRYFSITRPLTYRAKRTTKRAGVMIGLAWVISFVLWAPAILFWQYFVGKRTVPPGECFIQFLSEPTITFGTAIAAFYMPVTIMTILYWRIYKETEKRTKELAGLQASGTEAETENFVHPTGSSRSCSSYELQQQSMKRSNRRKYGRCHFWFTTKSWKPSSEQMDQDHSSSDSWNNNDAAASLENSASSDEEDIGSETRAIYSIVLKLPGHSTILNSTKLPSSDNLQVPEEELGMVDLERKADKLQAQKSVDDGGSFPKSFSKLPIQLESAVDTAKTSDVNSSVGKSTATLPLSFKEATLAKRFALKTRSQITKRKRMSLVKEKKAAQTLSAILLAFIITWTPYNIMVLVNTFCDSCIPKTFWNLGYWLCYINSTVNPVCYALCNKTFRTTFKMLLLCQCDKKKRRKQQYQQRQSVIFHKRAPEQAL
Sequence of Melanocortin receptor 4 (Homo sapiens) (P32245 whole entry): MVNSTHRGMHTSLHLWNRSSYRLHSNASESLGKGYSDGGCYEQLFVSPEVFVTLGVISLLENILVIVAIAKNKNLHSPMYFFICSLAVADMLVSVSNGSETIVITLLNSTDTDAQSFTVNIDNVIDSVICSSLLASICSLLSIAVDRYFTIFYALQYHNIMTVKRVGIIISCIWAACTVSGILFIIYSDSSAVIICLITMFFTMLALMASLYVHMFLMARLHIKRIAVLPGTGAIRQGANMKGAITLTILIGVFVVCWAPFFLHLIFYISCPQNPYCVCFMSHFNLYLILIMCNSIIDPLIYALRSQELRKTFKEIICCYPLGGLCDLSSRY
Sequence of 5-hydroxytryptamine receptor 2A (Homo sapiens) (P28223 whole entry): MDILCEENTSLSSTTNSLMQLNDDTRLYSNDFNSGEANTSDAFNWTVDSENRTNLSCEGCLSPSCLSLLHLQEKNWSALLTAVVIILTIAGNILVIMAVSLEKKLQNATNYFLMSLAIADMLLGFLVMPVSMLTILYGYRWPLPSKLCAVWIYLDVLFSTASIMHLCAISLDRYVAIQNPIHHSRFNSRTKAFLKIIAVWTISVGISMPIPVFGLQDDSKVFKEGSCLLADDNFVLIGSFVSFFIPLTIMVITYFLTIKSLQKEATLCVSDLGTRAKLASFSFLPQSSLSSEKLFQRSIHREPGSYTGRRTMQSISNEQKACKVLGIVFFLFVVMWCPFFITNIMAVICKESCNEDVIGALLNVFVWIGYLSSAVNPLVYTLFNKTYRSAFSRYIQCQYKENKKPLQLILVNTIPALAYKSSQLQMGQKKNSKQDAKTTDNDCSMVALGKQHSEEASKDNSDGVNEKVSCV
Sequence of 5-hydroxytryptamine receptor 1B (Homo sapiens) (P28222 whole entry): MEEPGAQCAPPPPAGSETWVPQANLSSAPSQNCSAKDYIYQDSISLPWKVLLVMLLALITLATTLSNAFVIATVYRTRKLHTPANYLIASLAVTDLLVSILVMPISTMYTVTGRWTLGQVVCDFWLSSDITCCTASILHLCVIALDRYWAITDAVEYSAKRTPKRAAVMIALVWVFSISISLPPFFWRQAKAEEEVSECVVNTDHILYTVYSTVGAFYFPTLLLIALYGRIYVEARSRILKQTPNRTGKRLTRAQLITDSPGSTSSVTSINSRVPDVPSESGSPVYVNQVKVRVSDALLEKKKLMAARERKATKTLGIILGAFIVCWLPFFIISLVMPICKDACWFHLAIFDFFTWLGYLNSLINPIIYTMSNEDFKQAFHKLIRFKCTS
Sequence of 5-hydroxytryptamine receptor 1A (Homo sapiens) (P08908 whole entry): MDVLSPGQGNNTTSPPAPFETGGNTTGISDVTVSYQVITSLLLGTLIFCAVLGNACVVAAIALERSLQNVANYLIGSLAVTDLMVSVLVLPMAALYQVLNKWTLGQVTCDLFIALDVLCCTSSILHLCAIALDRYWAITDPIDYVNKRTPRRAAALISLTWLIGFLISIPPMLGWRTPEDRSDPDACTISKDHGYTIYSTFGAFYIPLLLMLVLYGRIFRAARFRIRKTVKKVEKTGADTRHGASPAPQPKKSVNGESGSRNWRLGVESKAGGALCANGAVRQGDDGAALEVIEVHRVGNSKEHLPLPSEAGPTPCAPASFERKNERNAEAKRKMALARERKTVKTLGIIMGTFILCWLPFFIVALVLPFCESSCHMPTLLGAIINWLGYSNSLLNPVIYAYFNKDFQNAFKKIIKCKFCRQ
Sequence of D(1A) dopamine receptor (Homo sapiens) (P21728 whole entry): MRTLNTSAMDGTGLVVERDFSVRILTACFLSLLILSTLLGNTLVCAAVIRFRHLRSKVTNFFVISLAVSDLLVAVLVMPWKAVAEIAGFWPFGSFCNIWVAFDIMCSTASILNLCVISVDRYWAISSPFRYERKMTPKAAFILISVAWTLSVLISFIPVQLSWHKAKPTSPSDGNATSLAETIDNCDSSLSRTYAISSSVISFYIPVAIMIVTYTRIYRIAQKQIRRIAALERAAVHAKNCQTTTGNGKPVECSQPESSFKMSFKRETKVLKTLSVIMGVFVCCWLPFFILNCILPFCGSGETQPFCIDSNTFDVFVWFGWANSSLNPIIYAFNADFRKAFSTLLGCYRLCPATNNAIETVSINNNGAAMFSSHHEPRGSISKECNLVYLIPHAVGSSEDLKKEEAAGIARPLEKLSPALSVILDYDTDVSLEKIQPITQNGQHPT
Sequence of 5-hydroxytryptamine receptor 6 (Homo sapiens) (P50406 whole entry): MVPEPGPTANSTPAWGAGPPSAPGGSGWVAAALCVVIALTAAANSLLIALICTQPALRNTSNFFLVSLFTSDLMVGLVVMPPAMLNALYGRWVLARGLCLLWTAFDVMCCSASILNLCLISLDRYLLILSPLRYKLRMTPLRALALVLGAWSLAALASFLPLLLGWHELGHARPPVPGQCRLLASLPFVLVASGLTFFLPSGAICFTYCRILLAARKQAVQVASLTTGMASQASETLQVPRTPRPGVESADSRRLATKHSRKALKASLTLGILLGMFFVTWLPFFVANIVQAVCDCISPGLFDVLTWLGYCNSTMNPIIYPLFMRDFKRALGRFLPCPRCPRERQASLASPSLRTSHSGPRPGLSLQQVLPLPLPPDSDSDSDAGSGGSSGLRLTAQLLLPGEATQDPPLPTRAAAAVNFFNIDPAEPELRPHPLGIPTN
Sequence of Neuromedin-K receptor (Homo sapiens) (P29371 whole entry): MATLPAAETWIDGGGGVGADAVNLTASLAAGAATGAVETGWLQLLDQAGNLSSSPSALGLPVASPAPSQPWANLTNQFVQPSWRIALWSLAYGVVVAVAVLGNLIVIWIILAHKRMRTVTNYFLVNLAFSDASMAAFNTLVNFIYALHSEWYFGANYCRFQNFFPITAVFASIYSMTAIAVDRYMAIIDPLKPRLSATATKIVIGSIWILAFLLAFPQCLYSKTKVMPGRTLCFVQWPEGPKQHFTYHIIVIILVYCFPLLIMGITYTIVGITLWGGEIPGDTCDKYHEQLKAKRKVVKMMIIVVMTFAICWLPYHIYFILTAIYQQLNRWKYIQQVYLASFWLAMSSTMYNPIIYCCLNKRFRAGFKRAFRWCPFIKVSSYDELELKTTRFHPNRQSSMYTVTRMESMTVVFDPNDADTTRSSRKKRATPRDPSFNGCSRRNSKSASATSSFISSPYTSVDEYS

COC(=O)N1CCC(CN(C2Cc3cc(C#N)ccc3N(Cc3cncn3C)C2)S(=O)(=O)c2ccccn2)CC1 (stereo not given)
inhibition [1]: inactive | EC50 [2]: 0.018 µM | inhibition [3]: inactive | inhibition [4]: inactive | inhibition [5]: inactive | inhibition [6]: inactive | Activity [7]: Non-toxic | inhibition [8]: inactive | bioavailability [9]: 82% | Activity [10]: Non-toxic | inhibition [11]: inactive | inhibition [12]: inactive | inhibition [13]: inactive | inhibition [14]: inactive | inhibition [15]: inactive | Activity [16]: inactive | Activity [17]: Non-toxic | inhibition [18]: inactive | inhibition [19]: inactive | AUC [20]: 3.68 µM·h | inhibition [21]: inactive | inhibition [22]: inactive | inhibition [23]: inactive | AUC [24]: 0.533 µM·h | inhibition [25]: inactive | inhibition [26]: inactive | inhibition [27]: inactive | half-life [28]: 14 min | Activity [29]: Non-toxic | inhibition [30]: 77%
